We go through 15 compounds from ChEMBL document CHEMBL1134406, “Azepanone-based inhibitors of human and rat cathepsin K” (J Med Chem, 2001).

The target in one data set is Cathepsin S (Homo sapiens, UniProt P25774). Nature of the data set: Inhibitory activity against Human cathepsin S.
Data set [1] addresses T1, Cathepsin K (Homo sapiens, UniProt P43235).
T1 sequence (P43235 whole entry): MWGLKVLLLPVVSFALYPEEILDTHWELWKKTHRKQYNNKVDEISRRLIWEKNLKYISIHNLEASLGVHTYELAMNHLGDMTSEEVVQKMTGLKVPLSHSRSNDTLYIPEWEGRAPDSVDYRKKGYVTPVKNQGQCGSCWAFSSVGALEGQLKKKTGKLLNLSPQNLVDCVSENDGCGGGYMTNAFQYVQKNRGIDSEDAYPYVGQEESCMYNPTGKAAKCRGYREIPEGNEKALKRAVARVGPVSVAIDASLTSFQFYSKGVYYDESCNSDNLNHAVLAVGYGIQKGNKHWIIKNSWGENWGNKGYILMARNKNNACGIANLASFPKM
Nature of the data set: Inhibition of Human cathepsin K.

The target in the next data set is Procathepsin L (Homo sapiens, UniProt P07711). Nature of the data set: Inhibitory activity against Human cathepsin L.
A short description of data set [2]: half life period in male Sprague-Dawley rat. The class given is ADME, organism-based. The following applies: in vivo. In a few lines: (§1)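 Crossover in rats over 2 study days, 2 days apart: 30-min IV infusion on day 1, oral bolus gavage in the same animals on day 2. Blood taken from lateral tail vein, plasma by centrifugation, drug quantified by LC/MS/MS (LLOQ 5–10 ng/mL). PK parameters from plasma concentration–time data by standard analysis.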

Data set [3] is described as follows: volume distribution in male Sprague-Dawley rat. The class given is ADME, organism-based. The settings on record: in vivo, read-out: Vdss. In a few lines:
as §1

A short description of data set [4]: Bioavailability in rat (Sprague-Dawley) (male). It counts as ADME, organism-based. The following applies: in vivo. Put shortly: as §1
The nature of data set [5]: plasma clearance in male Sprague-Dawley rat. The class given is ADME, organism-based. In a few lines: as §1
Another data set addresses Cathepsin B (Homo sapiens, UniProt P07858). The data set can be described thus: Inhibitory activity against Human cathepsin B.
Data set [6] can be described thus: Volume of distribution in male Sprague-Dawley rat. It counts as ADME, organism-based. The settings on record: in vivo, read-out: Vdss. Put shortly: as §1
The target in data set [7] is T2, Cathepsin K (Rattus norvegicus, UniProt O35186).
T2 sequence (O35186 whole entry): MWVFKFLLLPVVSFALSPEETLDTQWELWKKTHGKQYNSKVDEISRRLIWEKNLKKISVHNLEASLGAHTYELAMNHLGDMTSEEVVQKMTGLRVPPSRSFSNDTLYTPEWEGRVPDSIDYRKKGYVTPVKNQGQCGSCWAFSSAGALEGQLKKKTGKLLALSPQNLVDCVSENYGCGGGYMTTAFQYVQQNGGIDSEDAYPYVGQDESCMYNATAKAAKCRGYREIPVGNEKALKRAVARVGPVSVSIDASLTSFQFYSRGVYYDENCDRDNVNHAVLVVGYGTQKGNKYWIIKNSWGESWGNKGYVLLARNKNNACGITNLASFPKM
The data set can be described thus: Inhibitory activity against Rat cathepsin K.

The target in data set [8] is T1, Cathepsin K. Nature of the data set: In vitro IC50 value was measured using in situ cytochem assay.

Procathepsin L, sequence (P07711 whole entry, the tested form may be a part): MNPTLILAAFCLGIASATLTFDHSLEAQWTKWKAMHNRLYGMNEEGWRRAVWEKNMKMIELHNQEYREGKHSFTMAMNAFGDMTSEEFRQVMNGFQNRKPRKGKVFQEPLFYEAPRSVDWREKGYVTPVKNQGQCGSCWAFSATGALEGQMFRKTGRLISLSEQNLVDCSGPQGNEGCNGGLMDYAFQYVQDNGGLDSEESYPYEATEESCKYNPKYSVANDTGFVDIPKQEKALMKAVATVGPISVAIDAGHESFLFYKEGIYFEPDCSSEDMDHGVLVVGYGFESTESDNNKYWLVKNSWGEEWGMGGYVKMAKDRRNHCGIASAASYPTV
Cathepsin S, sequence (P25774 whole entry): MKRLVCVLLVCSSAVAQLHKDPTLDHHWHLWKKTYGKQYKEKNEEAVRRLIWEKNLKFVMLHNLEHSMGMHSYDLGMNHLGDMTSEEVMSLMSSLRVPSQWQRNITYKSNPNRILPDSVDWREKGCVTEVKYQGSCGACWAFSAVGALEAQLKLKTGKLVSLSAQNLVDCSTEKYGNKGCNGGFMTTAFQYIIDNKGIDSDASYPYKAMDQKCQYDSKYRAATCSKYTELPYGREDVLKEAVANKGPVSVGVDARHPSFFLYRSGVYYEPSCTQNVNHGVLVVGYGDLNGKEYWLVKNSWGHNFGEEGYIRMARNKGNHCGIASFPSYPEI

By Ki is commonly meant the equilibrium dissociation constant of an inhibitor or competing ligand from its target. Lower therefore signals a stronger hold on the target. `CC(C)C[C@H](NC(=O)OCc1ccccc1)C(=O)NCC(=O)CNC(=O)[C@H](CC(C)C)NC(=O)OCc1ccccc1`: at Cathepsin S, the affinity, expressed as Ki, was 890 nM. In other words, the sub-micromolar range.
Take `CC(C)C[C@H](NC(=O)OCc1ccccc1)C(=O)NC1CCCN(C(=O)[C@H](CC(C)C)NC(=O)OCc2ccccc2)CC1=O` (stereo partly drawn): the Ki at Cathepsin K [1] was 2 nM; at Procathepsin L, 47 nM; on Cathepsin S it was 26 nM.
On Cathepsin K [1], `CC(C)C[C@H](NC(=O)c1cc2ccccc2o1)C(=O)NC1CCCN(S(=O)(=O)c2ccccn2)CC1O` (stereo partly drawn) gave a Ki greater than 1000 nM.
The half-life is the time in which the quantity being followed falls by half. What is called bioavailability is the share of a dose that reaches the circulation, judged against a reference dose that is usually intravenous. Low readings indicate little systemic uptake, high ones much systemic uptake. The term clearance denotes the volume of plasma or blood freed of the substance per unit of time. Higher therefore signals efficient removal. Consider `CC(C)C[C@H](NC(=O)c1cc2ccccc2o1)C(=O)N[C@@H]1CCCN(S(=O)(=O)c2ccccn2)CC1=O`, for which the half-life in data set [2] amounted to 33.2 min. Moreover, the Vd in [3] was determined as 1.64 L/kg. Besides, the bioavailability in [4] amounted to 9.7%. For the same compound, the clearance in data set [5] is 51.9 mL/min/kg.
In the case of `CC(C)C[C@H](NC(=O)OCc1ccccc1)C(=O)N1CCCC(NC(=O)[C@@H](CC(C)C)NC(=O)OCc2ccccc2)C(=O)C1` (stereo partly drawn), the Ki at Cathepsin K [1] turned out to be 30 nM.
`CC(C)C[C@H](NC(=O)OCc1ccccc1)C(=O)N1CCC(NC(=O)[C@@H](CC(C)C)NC(=O)OCc2ccccc2)C(=O)C1` (stereo partly drawn): the Ki is 440 nM at Cathepsin B and 2.6 nM at Cathepsin K [1].
Turning to `CC(C)C[C@H](NC(=O)c1cc2ccccc2o1)C(=O)NCC(=O)CNS(=O)(=O)c1ccccn1`, the half-life in [2] is 27 min. In addition, the affinity at Cathepsin K [1] corresponds to a Ki of 1.6 nM. In addition, the Vd in data set [3] came to 0.65 L/kg. Also, the bioavailability in data set [4] is 3.3%. Further, the clearance in data set [5] is 33.1 mL/min/kg.
On to `CC(C)C[C@H](NC(=O)OCc1ccccc1)C(=O)N1CC(=O)C(NC(=O)[C@@H](CC(C)C)NC(=O)OCc2ccccc2)C1` (stereo partly drawn), for which the Ki on Cathepsin B was greater than 1000 nM; at Cathepsin K [1] it was 2.3 nM.
For `CC(C)C[C@H](NC(=O)c1cc2ccccc2o1)C(=O)N[C@@H](C)C(=O)CN(C)S(=O)(=O)c1ccccn1`, the half-life in data set [2] was 21.5 min. This compound showed a Ki on Cathepsin K [1] of 670 nM. Moreover, the Vd in data set [3] came to 1.15 L/kg. In data set [4], this compound had a bioavailability of 2.5%. In data set [5], the clearance is 44.6 mL/min/kg.
Take `CC(C)C[C@H](NC(=O)OCc1ccccc1)C(=O)N[C@@H]1CCCN(C(=O)[C@H](CC(C)C)NC(=O)OCc2ccccc2)CC1=O`: the inhibition constant (Ki) on Cathepsin K [1] was 15 nM; on Procathepsin L it was 290 nM; on Cathepsin S, 97 nM.
In turn, `CC(C)C[C@H](NC(=O)c1cc2ccccc2o1)C(=O)N[C@@H](C)C(=O)CNS(=O)(=O)c1ccccn1` yielded a half-life in data set [2] of 33.2 min. In addition, the Ki at Cathepsin B came out at 59 nM; on Cathepsin K [1], 7.5 nM; at Cathepsin S, 20 nM. The bioavailability in data set [4] was determined as 3.2%. Besides, in [6], the Vd was determined as 0.71 L/kg. For the same compound, the clearance in [5] turned out to be 32.5 mL/min/kg.
On Cathepsin K [1], `CC(C)C[C@H](NC(=O)c1cc2cc(OCCN3CCOCC3)ccc2o1)C(=O)NC1CCCN(C(=O)Cc2cccc(-c3ccccn3)c2)CC1O` (stereo partly drawn) came in with a Ki of 54 nM.
The same measure, in the same setting: as for `CC(C)C[C@H](NC(=O)c1cc2cc(OCCN3CCOCC3)ccc2o1)C(=O)N[C@@H]1CCCN(C(=O)Cc2cccc(-c3ccccn3)c2)CC1=O`, the figure is 4.7 nM.
In the case of `CC(C)C[C@H](NC(=O)c1cc2ccccc2o1)C(=O)N[C@H]1CCCN(S(=O)(=O)c2ccccn2)CC1=O`, the half-life in data set [2] was determined as 29.8 min. The Ki at Cathepsin B came out at 500 nM; at Cathepsin K [7], 60 nM; on Procathepsin L, 2.2 nM. In [4], the bioavailability worked out at 42.1%. Also, the Vd in data set [6] was 1.86 L/kg. The compound further yielded a clearance in [5] of 49.2 mL/min/kg.
The IC50 is the point on the concentration scale where inhibition reaches its midpoint. `CC(C)C[C@H](NC(=O)c1cc2cc(OCCN3CCOCC3)ccc2o1)C(=O)N[C@H]1CCCN(C(=O)Cc2cccc(-c3ccccn3)c2)CC1=O` displayed a half-life in data set [2] of 338 min. The Ki on Cathepsin B was 100 nM; on Cathepsin K [1] it was 0.0048 nM; on Cathepsin K [7], 4.8 nM; at Procathepsin L, 0.49 nM; on Cathepsin S, 14 nM. The compound further showed a bioavailability in [4] of 2.1%. Moreover, the Vd in data set [6] came to 1.29 L/kg. In data set [5], this compound yielded a clearance of 39.7 mL/min/kg. On Cathepsin K [8], 30 nM corresponded to half-maximal inhibition (IC50).
